≈ marks a conversion by molar mass, not a printed value.
What was measured:
Format in all cases: functional
[1] = tested on: HeLa; test: Evaluation for antiviral activity against Coxsackie virus B4 in HeLa cell cultures (Concentration required to reduce virus-induced cytopathogenicity by 50%); details: Homo sapiens
Outline: (§1)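 HeLa cultures were infected with respiratory syncytial, vesicular stomatitis, Coxsackie B4 or polio-1 virus. The antiviral end-point is 50% reduction of virus-induced cytopathogenicity. Cytotoxicity is the minimum concentration producing microscopically detectable alteration of normal cell morphology.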

[2] = tested on: HeLa; test: Evaluation for antiviral activity against vesicular stomatitis virus in HeLa cell cultures (Concentration required to reduce virus-induced cytopathogenicity by 50%); details: Homo sapiens; outline: as §1
[3] = tested on: HeLa; test: Evaluation in HeLa cell cultures for cytotoxicity that is to cause microscopically detectable alteration of normal cell morphology; details: Homo sapiens; outline: as §1
[4] = tested on: MDCK; test: Compound was evaluated in MDCK cell cultures for cytotoxicity that is to cause microscopically detectable alteration of normal cell morphology; details: Canis lupus familiaris
Outline: (§2)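 Influenza A and B virus replication in MDCK cultures. Antiviral value is the concentration giving 50% reduction of virus-induced cytopathogenicity. Cytotoxicity is the concentration causing a microscopically detectable change in normal cell morphology.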

[5] = tested on: MT4; test: Inhibitory effect on the proliferation of human T-lymphocyte (MT-4); details: read-out: ID50 (the source's name)
Outline: (§3)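 Proliferation assay in murine leukemia L1210, human T-lymphoblast Molt-4F and human T-lymphocyte MT-4 cells. ID50 is the dose inhibiting tumor cell proliferation by 50%, expressed in μg/mL.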

[6] = tested on: MOLT-4F; test: Inhibitory effect on the proliferation of human T-lymphoblast cells (Molt-4F); details: read-out: ID50 (the source's name); outline: as §3
[7] = Evaluation for antiviral activity against vesicular stomatitis virus in primary rabbit kidney cell cultures(PRK) (Concentration required to reduce virus-induced cytopathogenicity by 50%); details: Oryctolagus cuniculus
[8] = Evaluation in PRK cell cultures for cytotoxicity that is to cause microscopically detectable alteration of normal cell morphology; details: Oryctolagus cuniculus
[9] = Evaluation for antiviral activity against herpes simplex virus-1(F) in primary rabbit kidney cell cultures(PRK) (Concentration required to reduce virus-induced cytopathogenicity by 50%); details: Oryctolagus cuniculus
[10] = Evaluated for antiviral activity against herpes simplex virus-1(KOS) in primary rabbit kidney cell cultures(PRK) (Concentration required to reduce virus-induced cytopathogenicity by 50%); details: Oryctolagus cuniculus
[11] = Evaluation for antiviral activity against herpes simplex virus-1 (McIntyre) in primary rabbit kidney cell cultures(PRK) (Concentration required to reduce virus-induced cytopathogenicity by 50%); details: Oryctolagus cuniculus
[12] = Evaluation for antiviral activity against herpes simplex virus-1(TK-) (B2006) in primary rabbit kidney cell cultures(PRK) (Concentration required to reduce virus-induced cytopathogenicity by 50%); details: Oryctolagus cuniculus
[13] = Evaluation for antiviral activity against herpes simplex virus-2(196) in primary rabbit kidney cell cultures(PRK) (Concentration required to reduce virus-induced cytopathogenicity by 50%); details: Oryctolagus cuniculus
[14] = Evaluation for antiviral activity against herpes simplex virus-2(G) in primary rabbit kidney cell cultures(PRK) (Concentration required to reduce virus-induced cytopathogenicity by 50%); details: Oryctolagus cuniculus
[15] = Evaluation for antiviral activity against herpes simplex virus-2(Lyons) in primary rabbit kidney cell cultures(PRK) (Concentration required to reduce virus-induced cytopathogenicity by 50%); details: Oryctolagus cuniculus
[16] = tested on: Vero; test: Evaluation for antiviral activity against reo virus-1 in Vero cell cultures (Concentration required to reduce virus-induced cytopathogenicity by 50%); details: Chlorocebus sabaeus
Outline: (§4)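 Vero cultures were infected with parainfluenza-3, reovirus-1, Sindbis, Coxsackie B4 or Semliki forest virus. Values are concentrations giving 50% reduction of virus-induced cytopathogenicity, or a microscopically detectable alteration of normal cell morphology for cytotoxicity. Each is the average of two separate experiments.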

[17] = tested on: Vero; test: Evaluation in Vero cell cultures for cytotoxicity that is to cause microscopically detectable alteration of normal cell morphology; details: Chlorocebus sabaeus; outline: as §4
[18] = tested on: Vero; test: Evaluation for antiviral activity against forest virus in Vero cell cultures (Concentration required to reduce virus-induced cytopathogenicity by 50%); details: Chlorocebus sabaeus; outline: as §4
[19] = tested on: Vero; test: Evaluation for antiviral activity against Sindbis virus in Vero cell cultures (Concentration required to reduce virus-induced cytopathogenicity by 50%); details: Chlorocebus sabaeus; outline: as §4
[20] = tested on: Vero; test: Evaluation for antiviral activity against parainfluenza-3 virus in Vero cell cultures (Concentration required to reduce virus-induced cytopathogenicity by 50%); details: Chlorocebus sabaeus; outline: as §4
[21] = tested on: L1210; test: Inhibitory effect on the proliferation of murine leukemia cells (L1210); details: Mus musculus, read-out: ID50 (the source's name); outline: as §3
[22] = tested on: Influenza B virus; test: Concentration required to reduce influenza virus B (singapore) induced cytopathogenicity by 50%; outline: as §2
[23] = tested on: Vero; test: Evaluation for antiviral activity against Coxsackie virus B4 in Vero cell cultures (Concentration required to reduce virus-induced cytopathogenicity by 50%); details: Chlorocebus sabaeus; outline: as §4
[24] = Evaluation for antiviral activity against vaccinia virus in primary rabbit kidney cell cultures(PRK) (Concentration required to reduce virus-induced cytopathogenicity by 50%); details: Oryctolagus cuniculus
[25] = tested on: Influenza A virus; test: Concentration required to reduce influenza virus A (ishikawa) induced cytopathogenicity by 50%; outline: as §2
[26] = tested on: HeLa; test: Evaluation for antiviral activity against polio virus-1 in HeLa cell cultures (Concentration required to reduce virus-induced cytopathogenicity by 50%); details: Homo sapiens; outline: as §1
[27] = tested on: HeLa; test: Compound was evaluated for antiviral activity against respiratory syncitial virus (long) in HeLa cell cultures (Concentration required to reduce virus-induced cytopathogenicity by 50%); details: Homo sapiens; outline: as §1

## N[C@H]1CSCON2CCc3c([nH]c4ccccc34)[C@H]12
[1]
  MIC: > 1 µg/mL
[2]
  MIC: > 1 µg/mL
[3]
  MCC: > 4 µg/mL
[4]
  MCC: 8 µg/mL
[5]
  IC50: 0.77 µg/mL (≈ 2.8 µM)
[6]
  IC50: 0.6 µg/mL (≈ 2.18 µM)
[7]
  MIC: > 4 µg/mL
[8]
  MCC: 10 µg/mL
[9]
  MIC: 2 µg/mL (≈ 7.26 µM)
[10]
  MIC: > 4 µg/mL
[11]
  MIC: > 4 µg/mL
[12]
  MIC: > 4 µg/mL
[13]
  MIC: 2 µg/mL (≈ 7.26 µM)
[14]
  MIC: > 4 µg/mL
[15]
  MIC: 2 µg/mL (≈ 7.26 µM)
[16]
  MIC: > 4 µg/mL
[17]
  MCC: > 10 µg/mL
[18]
  MIC: > 4 µg/mL
[19]
  MIC: > 4 µg/mL
[20]
  MIC: > 4 µg/mL
[21]
  IC50: 1.4 µg/mL (≈ 5.08 µM)
[22]
  MIC: > 1.6 µg/mL
[23]
  MIC: > 4 µg/mL
[24]
  MIC: > 4 µg/mL
[25]
  MIC: > 1.6 µg/mL
[26]
  MIC: > 1 µg/mL
[27]
  MIC: > 1.6 µg/mL

## N[C@@H]1CSCON2CCc3c([nH]c4ccccc34)[C@H]12
[1]
  MIC: 0.7 µg/mL (≈ 2.54 µM)
[2]
  MIC: 0.2 µg/mL (≈ 0.726 µM)
[3]
  MCC: > 4 µg/mL
[4]
  MCC: 8 µg/mL
[5]
  IC50: 0.075 µg/mL (≈ 0.272 µM)
[6]
  IC50: 0.12 µg/mL (≈ 0.436 µM)
[7]
  MIC: 0.2 µg/mL (≈ 0.726 µM)
[8]
  MCC: > 10 µg/mL
[9]
  MIC: 0.07 µg/mL (≈ 0.254 µM)
[10]
  MIC: 0.7 µg/mL (≈ 2.54 µM)
[11]
  MIC: 0.2 µg/mL (≈ 0.726 µM)
[12]
  MIC: 0.7 µg/mL (≈ 2.54 µM)
[13]
  MIC: 0.2 µg/mL (≈ 0.726 µM)
[14]
  MIC: 0.2 µg/mL (≈ 0.726 µM)
[15]
  MIC: 0.07 µg/mL (≈ 0.254 µM)
[16]
  MIC: 0.4 µg/mL (≈ 1.45 µM)
[17]
  MCC: > 4 µg/mL
[18]
  MIC: 0.2 µg/mL (≈ 0.726 µM)
[19]
  MIC: 0.2 µg/mL (≈ 0.726 µM)
[20]
  MIC: 0.2 µg/mL (≈ 0.726 µM)
[21]
  IC50: 0.11 µg/mL (≈ 0.399 µM)
[22]
  MIC: 0.8 µg/mL (≈ 2.91 µM)
[23]
  MIC: 0.4 µg/mL (≈ 1.45 µM)
[24]
  MIC: 0.1 µg/mL (≈ 0.363 µM)
[25]
  MIC: 0.8 µg/mL (≈ 2.91 µM)
[26]
  MIC: 0.7 µg/mL (≈ 2.54 µM)
[27]
  MIC: 0.8 µg/mL (≈ 2.91 µM)
